Measured values published in ChEMBL document CHEMBL1142888, “Synthesis, antimicrobial, and anti-inflammatory activities of novel 2-(1-adamantyl)-5-substituted-1,3,4-oxadiazoles and 2-(1-adamantylamino)-5-substituted-1,3,4-thiadiazoles” (2007).
Converted amounts (≈) assume the structure as drawn.

Key:
Type in all cases: functional
Escherichia coli = assay: Antimicrobial activity against Escherichia coli IFO 3301 at 200 ug/disc after 24 hrs; conditions: IFO 3301, 24 h, read-out: IZ
Bacillus subtilis [1] = assay: Antimicrobial activity against Bacillus subtilis IFO 3007 at 200 ug/disc after 24 hrs; conditions: IFO 3007, 24 h, read-out: IZ
Candida albicans [2] = assay: Antimicrobial activity against Candida albicans IFO 0583 at 200 ug/disc after 48 hrs; conditions: IFO 0583, 48 h, read-out: IZ
Rattus norvegicus [3] = assay: Antiinflammatory effect on carrageenan-induced paw oedema Sprague-Dawley rat assessed as reduction of paw oedema at 20 mg/kg, ip; set-up: scale not given: the % may be the effect or the level left; conditions: route intraperitoneal
Procedure, shortened: (§1)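 Rats in groups of five, acclimatised two days, given compound (20, 40, 60 mg/kg) or indomethacin (10 mg/kg) i.p. as suspension in 1 ml 0.5% aqueous carboxymethyl cellulose 1 h before 0.1 ml 1% carrageenin in saline into right hind plantar tissue; left paw got saline. Paw volume by water plethysmometer at 4 h; % protection vs vehicle control; mean ± S.E.M., Student's t test.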

Pseudomonas aeruginosa = assay: Antimicrobial activity against Pseudomonas aeruginosa IFO 3448 at 200 ug/disc; conditions: read-out: IZ
Staphylococcus aureus [4] = assay: Antimicrobial activity against Staphylococcus aureus IFO 3060 at 200 ug/disc after 24 hrs; conditions: IFO 3060, 24 h, read-out: IZ
Rattus norvegicus [5] = assay: Antiinflammatory effect on carrageenan-induced paw oedema Sprague-Dawley rat assessed as reduction of paw oedema at 40 mg/kg, ip; set-up: scale not given: the % may be the effect or the level left; conditions: route intraperitoneal; procedure, shortened: as §1
Rattus norvegicus [6] = assay: Antiinflammatory effect on carrageenan-induced paw oedema Sprague-Dawley rat assessed as reduction of paw oedema at 60 mg/kg, ip; set-up: scale not given: the % may be the effect or the level left; conditions: route intraperitoneal; procedure, shortened: as §1
Candida albicans [7] = assay: Antimicrobial activity against Candida albicans IFO 0583 after 48 hrs; conditions: IFO 0583, 48 h
Bacillus subtilis [8] = assay: Antimicrobial activity against Bacillus subtilis IFO 3007 after 24 hrs; conditions: IFO 3007, 24 h
Staphylococcus aureus [9] = assay: Antimicrobial activity against Staphylococcus aureus IFO 3060 after 24 hrs; conditions: IFO 3060, 24 h

MIC (Candida albicans [7]) | MIC (Bacillus subtilis [8]) | MIC (Staphylococcus aureus [9]) | SMILES | zone of inhibition at 200 µg/disc (Escherichia coli) | zone of inhibition at 200 µg/disc (Bacillus subtilis [1]) | zone of inhibition at 200 µg/disc (Candida albicans [2]) | Activity (Rattus norvegicus [3]) | zone of inhibition at 200 µg/disc (Pseudomonas aeruginosa) | zone of inhibition at 200 µg/disc (Staphylococcus aureus [4]) | Activity (Rattus norvegicus [5]) | Activity (Rattus norvegicus [6])
– | – | – | O=C(NNC(=S)NC12CC3CC(CC(C3)C1)C2)c1ccc(Cl)cc1 | < 10 mm | 13 mm | < 10 mm | 9.11% | < 10 mm | < 10 mm | – | –
4 µg/mL (≈ 10.3 µM) | – | – | O=C(NNC(=S)NC12CC3CC(CC(C3)C1)C2)C12CC3CC(CC(C3)C1)C2 | < 10 mm | < 10 mm | 16 mm | 11.34% | < 10 mm | < 10 mm | 13.08% | 10.12%
– | – | – | O=C(NNC(=S)NC12CC3CC(CC(C3)C1)C2)c1ccc(Br)cc1 | < 10 mm | 10 mm | < 10 mm | – | < 10 mm | < 10 mm | 2.34% | –
– | 4 µg/mL (≈ 11.9 µM) | – | O=C(NNC(=S)NC12CC3CC(CC(C3)C1)C2)c1cccs1 | 10 mm | 18 mm | < 10 mm | 0.96% | < 10 mm | < 10 mm | 2.16% | –
– | – | – | Fc1ccc(-c2nnc(NC34CC5CC(CC(C5)C3)C4)s2)cc1 | 10 mm | 10 mm | < 10 mm | 18.02% | < 10 mm | 14 mm | 35.55% | 39.35%
2 µg/mL (≈ 5.41 µM) | – | – | C1C2CC3CC1CC(Nc1nnc(C45CC6CC(CC(C6)C4)C5)s1)(C2)C3 | < 10 mm | < 10 mm | 18 mm | 31.6% | – | < 10 mm | 39.65% | 44.14%
– | – | – | c1ccc(-c2nnc(C34CC5CC(CC(C5)C3)C4)o2)cc1 | < 10 mm | < 10 mm | < 10 mm | 23.16% | < 10 mm | < 10 mm | 31.28% | 34.5%
– | – | – | Brc1ccc(-c2nnc(C34CC5CC(CC(C5)C3)C4)o2)cc1 | < 10 mm | 14 mm | < 10 mm | 11.6% | < 10 mm | < 10 mm | 13.15% | 13.01%
– | – | – | O=[N+]([O-])c1ccc(-c2nnc(C34CC5CC(CC(C5)C3)C4)o2)cc1 | < 10 mm | < 10 mm | < 10 mm | 9.92% | < 10 mm | < 10 mm | 13.56% | 12.08%
– | – | – | C1C2CC3CC1CC(c1nnc(C45CC6CC(CC(C6)C4)C5)o1)(C2)C3 | < 10 mm | < 10 mm | 10 mm | 44.27% | < 10 mm | < 10 mm | 68.97% | 71.52%
– | 0.5 µg/mL (≈ 1.47 µM) | 2 µg/mL (≈ 5.88 µM) | COc1ccc(-c2nnc(C34CC5CC(CC(C5)C3)C4)o2)cc1OC | 12 mm | 24 mm | < 10 mm | 36.73% | < 10 mm | 18 mm | 53.61% | 70.2%
